Sampled rows, rich in hits. Any-hit rate of the full collection: about 3.8%.
KCNK9 inh = inhibitors of human KCNK9 two-pore domain potassium channel. Q9NPC2. hit rate 1.2% among 310,000. B-score at 10 µM. HEK293 KCNK9, FluxOR thallium flux fluorescence; stronger effect = lower value;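 active = ratio B-score over 3 SD below the library mean, with starting fluorescence within 5 SD of its mean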;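 also: negative B-score means less thallium flux so channel inhibition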
KCNQ1 act = potentiates or activates the human KCNQ1 potassium channel. P51787. CHO-K1 KCNQ1, thallium flux FluxOR fluorescence; stronger effect = higher value. B-score at 10 µM. hit rate 0.35% among 310,000. AID 2648;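 active = fluorescence ratio B-score, a plate-corrected score, at least three library SD, with initial intensity B-score within 5 SD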
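Doses: Single concentration per compound, DMSO matched to controls | Test system: KCNQ1-transfected CHO-K1 cells | Timing: 90 min dye loading and 20 min compound exposure, both at room temperature | Measured by: Kinetic FluxOR thallium fluorescence, 10-s 1-Hz baseline, 110-s post-stimulus read | Medium: Assay buffer with matched DMSO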
Kir21 block = Kir2.1 (mouse) channel inhibition; P35561; HEK293-Kir2.1, FluxOR thallium flux fluorescence; stronger effect = lower value; B-score at 10 µM; hit rate 0.85% among 310,000; AID 1672;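 active = fluorescence ratio B-score at or below minus 3 SD of library scores, with starting-brightness B-score within 2 SD, cut at about -4.2 in these data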;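 also: channel flux triggered by added potassium and thallium sulfate stimulus; B-score of peak minus minimum fluorescence over baseline after thallium stimulus; more negative B-score means stronger Kir2.1 block with less thallium influx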
KCNK3 inh = human KCNK3 channel inhibition, primary screen. B-score at 10 µM. hit rate 0.84% among 340,000. AID 602410. O14649. CHO-KCNK3 thallium flux, FluxOR fluorescence; stronger effect = lower value;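 active = B-score under library mean minus 4 SD, starting fluorescence ratio at most library mean plus 5 SD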;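 also: more negative B-score means stronger inhibition of thallium flux through KCNK3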
hERG rescue = compounds protecting human hERG from proarrhythmic drug block. Q12809. CHO-hERG, FluxOR thallium flux, dofetilide IC70 present. activation (rescue from dofetilide block), less the hit threshold, % at 10 µM. hit rate 0.51% among 310,000;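 active = activation above the mean of controls blocked by dofetilide plus 5 SD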;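 also: thallium influx through hERG after potassium depolarization seen as dye fluorescence rise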
KCNQ1 block = human KCNQ1 channel inhibition; P51787; CHO-K1 KCNQ1, FluxOR thallium flux fluorescence; stronger effect = higher value; B-score at 10 µM; hit rate 1.3% among 310,000;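 active = compounds whose thallium flux B-score, printed positive for inhibition, exceeds three library SD while starting fluorescence stays within three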;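 also: channel opened by potassium depolarization with thallium stimulus after 20 min compound exposure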
Hits are given with their value; . = inactive; / = no result given.

SMILES	KCNK9 inh	KCNQ1 act	Kir21 block	KCNK3 inh	hERG rescue	KCNQ1 block
CN(C(=O)C1CCCN1S(=O)(=O)c1ccc(Cl)cc1)c1ccccc1 (stereo not given)	/	/	/	.	/	/
Cc1nnsc1C(=O)Nc1ccc(S(=O)(=O)N2CCCCC2)cc1	.	.	.	.	.	.
CN1CCC(N(C)S(=O)(=O)c2ccc(NC(=O)COc3cccc(C(F)(F)F)c3)cc2)CC1	.	.	.	.	.	.
CC(=O)Nc1ccc(N=Cc2nc(-c3ccc(C)cc3)oc2O)cc1	-6.8	.	.	.	.	.
CC(C)(C)C(=O)/C=c1\[nH]c(=O)/c(=C\c2ccc(F)cc2)s1	-8	.	.	.	.	.
COCCOC(=O)/C(=C\c1cc(C(C)(C)C)c(O)c(C(C)(C)C)c1)C(C)=O	.	.	-5.4	.	.	.
CC(C)(C)Cc1nc2ccccc2n1CCc1ccccc1	.	.	-6.1	.	.	.
Cc1cc(NCc2ccccn2)n2nc(C)c(-c3ccccc3)c2n1	.	.	.	.	.	6
O=C(CCN1CCOCC1)NNC(=S)NC(=O)c1ccc(Br)cc1	.	.	.	.	.	6
CCn1c2ccccc2c2cc(/C=N/NC(=O)c3ccccc3)ccc21	.	.	.	.	6.4	.
O=C(Nc1nccs1)c1ccc(COc2ccccc2Br)o1	-7.1	.	.	.	.	.
Cc1nn(-c2ccccc2)c(=O)c2ccccc12	.	.	.	.	.	.
Cc1ccc(C(C)NC(=S)NCc2ccc(F)cc2)cc1C (stereo not given)	.	.	-11	.	.	.
CC(C)N1C(=O)CCC1C(=O)NC1CCCC1 (stereo not given)	.	.	.	.	.	.
CC(Oc1cccc([N+](=O)[O-])c1)C(=O)NCCC1=CCCCC1 (stereo not given)	/	/	/	.	/	/
Cc1nn(C)cc1/C=N/NC(=S)Nc1ccc(Cl)cc1Cl	.	.	.	.	.	.
CC(C)(C)Nc1c2ccccc2nc2ccccc12	.	.	-4.5	.	.	.
CCOC(=O)C1=C(C)N=c2s/c(=C\c3ccncc3)c(=O)n2C1c1ccc2c(c1)OCO2 (stereo not given)	.	.	.	.	.	8
O=C(Nc1nc(-c2ccc(S(=O)(=O)N3CCCCCC3)cc2)cs1)c1cccs1	.	.	.	.	.	.
CNC(=S)NNC(=O)c1cccn(Cc2ccc(Cl)cc2Cl)c1=O	.	.	.	/	.	7
N#CC1=C(N)NC(SCc2ccc(F)cc2)=C(C#N)C12CCCCC2	.	.	-4.43	.	.	.
Cn1nnnc1SCC(=O)Nc1cc(S(=O)(=O)N2CCCC2)ccc1Cl	.	.	.	.	.	.
Cc1cc(Cl)ccc1C(=O)C1CCCN(C(=O)c2cccc(N3CCCC3=O)c2)C1 (stereo not given)	.	.	.	.	.	.
O=C(OCn1ncc(Cl)c(Cl)c1=O)c1ccc(C(F)(F)F)cc1	.	.	.	.	.	.
CCOC(=O)c1c(C)[nH]c(C)c1S(=O)(=O)NCc1ccccc1OCC	.	.	.	.	.	.
SMILES	KCNK9 inh	KCNQ1 act	Kir21 block	KCNK3 inh	hERG rescue	KCNQ1 block
COc1ccc2[nH]c3c(c2c1)CCN1C(=O)C(CC(=O)NCc2ccco2)C[C@H](C(=O)N2CCOCC2)[C@@]31CCC1CCCC1 (stereo not given in full)	/	/	/	.	/	/
Cc1cc(C)c(C)c(S(=O)(=O)NCc2cccnc2)c1C	.	.	-4.7	.	.	.
Cc1ccc2c(c1)-c1ncc(C(=O)c3cc(Br)ccc3O)cc1CO2	-8.9	.	.	/	.	8
CC(C(=O)NCCc1ccc(Cl)cc1)n1c(=O)c2cccn2c2cccnc21 (stereo not given)	.	.	.	.	.	.
CCOc1ccc(/C=N/NC(=O)NC23CC4CC(CC(C4)C2)C3)cc1O	.	.	.	.	.	9
O=[N+]([O-])/C=C/c1cn(Cc2ccc(Cl)cc2)c2ccccc12	.	.	-5.7	.	.	.
CC(=O)Nc1ccc(NC(=O)C2CCCN(c3nnc(-n4cccc4)s3)C2)cc1 (stereo not given)	.	.	-4.6	.	.	.

Screens as filed in PubChem BioAssay.
